# Shown are actives, neighbours in structure and some others; about 3.5% of the full set was active somewhere.
# MrgX1 antagonist = human MrgX1 receptor antagonism, primary screen | Q96LB2 | MRGX1-HEK293 calcium flux, Fluo-4, BAM8-22 antagonism; hits give low values | B-score at 10 µM | 310,000 tested, 1.3% active;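 active means calcium-response B-score plate-corrected more than 3 library SD below zero, starting fluorescence within 5 deviations, no agonist response on first addition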;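 further: peak minus trough fluorescence over baseline after final BAM8-22 challenge near maximal dose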
# Target sequence (Q96LB2 whole entry, looked up): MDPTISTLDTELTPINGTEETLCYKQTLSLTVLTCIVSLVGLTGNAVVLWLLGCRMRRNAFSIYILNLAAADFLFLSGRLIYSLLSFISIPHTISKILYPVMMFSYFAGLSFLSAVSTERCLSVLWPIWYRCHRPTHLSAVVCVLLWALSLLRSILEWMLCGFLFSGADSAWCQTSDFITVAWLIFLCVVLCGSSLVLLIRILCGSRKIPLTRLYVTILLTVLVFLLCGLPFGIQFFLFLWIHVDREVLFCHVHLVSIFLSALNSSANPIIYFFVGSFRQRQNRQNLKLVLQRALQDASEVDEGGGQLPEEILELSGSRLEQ
# MrgX1 ag = human MrgX1 receptor agonism, primary screen; MrgX1-HEK293 cells, Fluo-4 calcium fluorescence, agonist mode; hits give high values; Q96LB2; B-score at 10 µM; AID 588627; 310,000 tested, 0.44% active;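 active means calcium response B-score plate-corrected fluorescence ratio at least 3 library SD, with starting fluorescence B-score inside 5 SD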
#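 Material: MrgX1-expressing HEK293 cells; input: 15,000 cells per well; doses: test compound given as first of three sequential additions; schedule: overnight plating before 1 h dye loading; technique: Fluo-4 NW calcium-flux fluorescence, kinetic read; evaluation: baseline-normalised fluorescence change ratio, B-scored; control set: plate-wise positive and negative controls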
# RGS4 block = human RGS4 inhibition; P49798; HEK293 M3R/RGS4 inducible, Fluo-4 calcium flux; hits give high values; triggered by carbachol at its EC20; B-score at 10 µM; 310,000 tested, 0.45% active;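 active means B-score, a plate-corrected calcium signal, over three deviations above library mean, with baseline fluorescence within five deviations of library mean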;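 further: RGS4 expression induced by doxycycline in cells with stable M3 receptor; B-score is computed from the integrated fluorescence ratio over baseline after carbachol; higher B-score means a larger calcium signal and so more RGS4 inhibition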
# Target sequence (P49798 whole entry, looked up): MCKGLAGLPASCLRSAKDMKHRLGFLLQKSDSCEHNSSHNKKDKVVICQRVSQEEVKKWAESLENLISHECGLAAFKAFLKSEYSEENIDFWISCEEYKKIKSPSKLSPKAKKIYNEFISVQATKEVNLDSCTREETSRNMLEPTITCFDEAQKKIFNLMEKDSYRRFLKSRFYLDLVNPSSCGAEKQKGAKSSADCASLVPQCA
# RGS4 act = RGS4 potentiation or activation; HEK293 M3R/inducible RGS4, carbachol calcium flux Fluo4; hits give low values; B-score at 10 µM; 310,000 tested, 0.92% active; AID 463111;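 active means B-score of the integrated calcium signal more than 4 SD below the library mean, with starting fluorescence not abnormally high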;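 further: negative B-score means reduced calcium response which marks RGS4 activation or potentiation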
#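 Material: Inducible-RGS4 HEK293 cells carrying M3 receptor; also added: carbachol at ECmax as muscarinic agonist stimulus; incubation: compound preincubation 20 min at room temperature before agonist; signal: Fluo4-AM (2 µM) calcium-flux fluorescence, kinetic read; measure: integrated calcium ratio converted to B score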
# MrgX1 PAM = human MrgX1 positive allosteric modulation, primary screen | MrgX1-HEK293, Fluo-4 calcium flux, FDSS; hits give high values | B-score at 10 µM | 310,000 tested, 0.63% active;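 active means plate-corrected calcium response at least 3 library SD above typical, normal starting fluorescence, not activating the receptor alone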;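 further: compound read alongside a low EC10 to EC30 dose of BAM8-22 agonist; peak minus trough fluorescence over baseline measured at the second addition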
# MrgX1 PAM conf = confirmation of human MrgX1 receptor positive allosteric modulators; MrgX1-HEK293, Fluo-4 calcium fluorescence, FDSS; AID 602413; activation (ratio percentage), % at 10 µM; shares compounds with MrgX1 PAM; 1,200 tested, 13% active;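 active means ratio at least 3 SD above the weak peptide control, stable starting fluorescence, no direct agonism earlier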;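 further: compound followed by low BAM8-22 agonist challenge near EC20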
# HEK293 Ca flux = activity in parental HEK293 cells lacking MrgX1; fluorescence ratio F(max-min)/F0 at 10 µM; 4,000 tested, 2% active; shares compounds with MrgX1 antagonist; Fluo-4 calcium fluorescence, FDSS;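 active means duplicate-averaged calcium fluorescence ratio at least three times the standard deviation of buffer wells, a nonspecific response in parental cells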
# HEK293 Ca counter = counter-screen for MrgX1 allosteric activators: effect in parental HEK293 cells; shares compounds with MrgX1 antagonist; parental HEK293 calcium flux, Fluo-4 fluorescence ratio; hits give high values; fluorescence ratio F(max-min)/F0 at 10 µM; 4,000 tested, 0.4% active; AID 624114;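 active means calcium fluorescence ratio, averaged over duplicates, at least 3 SD of the buffer-well ratio, meaning a nonspecific response in receptor-free cells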;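 further: untransfected parental HEK293 lacking MrgX1 used as counterscreen for MrgX1 allosteric activators; fluorescence change taken during the second addition on a kinetic imager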
# HEK293 Ca cntr2 = activity in parental HEK293 cells lacking MrgX1 receptor | Fluo-4 calcium fluorescence (FDSS); hits give high values | 4,000 tested, 8.7% active | shares compounds with MrgX1 antagonist | AID 624115 | fluorescence ratio F(max-min)/F0 at 10 µM;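 active means calcium fluorescence ratio at least three times the spread of buffer wells, meaning a non-specific response in parental cells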
# Starred values were filed as active, the others as inactive; i = inactive; . = no result shown.
SMILES,MrgX1 antagonist,MrgX1 ag,RGS4 block,RGS4 act,MrgX1 PAM,MrgX1 PAM conf,HEK293 Ca flux,HEK293 Ca counter,HEK293 Ca cntr2
O=S(=O)(c1ccc(N2CCC(c3ccc(Cl)cc3)=N2)cc1)N(CCO)CCO,i,i,i,i,i,.,.,.,.
Cc1ccc(C)c(N2CCN(C(=O)c3csc(C)c3C)CC2)c1,i,i,i,i,6.9*,i,i,i,i
CCCN1C2CCCC1CC(NC(=O)NC1CCCCC1)C2 (stereo not drawn),i,i,i,i,i,.,.,.,.
COCCN(C(=S)Nc1ccc(Cl)cc1OC)C1CCN(C(C)=O)CC1,i,i,i,i,i,.,.,.,.
CC(=O)NC(Cc1ccc(F)cc1)C(=O)NC1CCN(C(=O)Nc2cccc(C)c2)CC1 (stereo not drawn),i,i,i,i,i,.,.,.,.
Cc1ccc(-c2cc(N)n(-c3ccc(C)cc3)n2)cc1,i,i,i,i,7.2*,i,i,i,i
CC(CC(=O)Nc1nnc(CC(C)(C)C)s1)c1ccccc1 (stereo not drawn),i,i,i,i,i,.,.,.,.
Cc1ccc(NC2=C(Cl)C(=O)OC2OC(=O)c2ccc(C)cc2)cc1 (stereo not drawn),i,i,i,i,8.6*,i,i,i,i
CCN(CC)S(=O)(=O)c1cc(C(=O)Nc2cc(C)on2)c(Cl)cc1Cl,i,i,i,i,i,.,.,.,.
COc1ccc(C(C)NC(=O)Cc2cccs2)cc1OC (stereo not drawn),i,i,i,i,i,.,.,.,.
CCN(CC)S(=O)(=O)c1c(OC)cc(C)c(Cl)c1C,i,i,i,i,10*,i,i,i,i
COC(=O)c1cccc(C(=O)N2CCC(CO)(Cc3ccccc3Cl)CC2)c1,i,i,i,i,9.9*,i,i,i,i
CCN(CC)S(=O)(=O)c1cccc(NC(=O)C2SC(=Nc3ccc(C)cc3C)C(C(=O)NC(C)COC)=C2N)c1 (stereo not drawn),i,i,i,i,i,.,.,.,.
Cc1c(CC(=O)O)c(=O)oc2c(C)c(OCc3c(F)cccc3Cl)ccc12,i,i,i,i,13*,i,i,i,i
Cc1ccc(Nc2nnc(SCC(=O)c3ccc(Br)s3)s2)c(C)c1,i,i,i,i,i,.,.,.,.
O=c1cc(Cn2ccnc2)c2cc(O)ccc2o1,i,i,i,i,i,.,.,.,.
CC1(C)C2CC[C@]3(C)C(CC=C4[C@@H]5C[C@@](C)(CO)[C@@H](O)C[C@]5(C(=O)O)CC[C@]43C)[C@@]2(C)CC[C@@H]1O (stereo partly drawn),i,i,i,i,i,.,.,.,.
COc1ccc(N(C)S(=O)(=O)c2ccc3c(c2)NC(=O)CO3)c(OC)c1,i,i,i,i,7*,i,i,i,i
COC(=O)c1cc(Sc2cccc(Cl)c2Cl)ccn1,i,i,i,i,i,.,.,.,.
CCOC(=O)c1cn(Cc2ccc(C)cc2)c2cc(F)ccc2c1=O,i,i,i,i,i,.,.,.,.
Cc1ccc(OCCCNCCO)c(Br)c1,i,i,i,i,7.5*,i,i,i,i
Cc1cnn(-c2cc(Oc3ccccc3)ncn2)c1,i,i,i,i,8.8*,i,i,i,i
Fc1cccc2sc(Nc3nnc(-c4ccco4)o3)nc12,i,i,i,i,12*,i,i,i,i
Cc1ccc(C(=O)O)cc1NC(=S)NC(=O)c1ccc(COc2ccccc2)cc1,i,i,i,i,i,.,.,.,.
C/C(=C\C(=O)c1ccccc1)NCc1ccc(F)cc1,i,i,i,i,7.4*,i,i,i,i
SMILES,MrgX1 antagonist,MrgX1 ag,RGS4 block,RGS4 act,MrgX1 PAM,MrgX1 PAM conf,HEK293 Ca flux,HEK293 Ca counter,HEK293 Ca cntr2
CC1CCN(CCCCOc2ccc(Cl)cc2)CC1,i,i,i,i,i,.,.,.,.
Cc1ccn2c(NC3CCCC3)c(-c3ccccn3)nc2c1,i,i,i,i,12*,i,i,i,i
Cc1cccc(-c2csc(N)c2C(=O)OC(C)C)c1,i,i,i,i,8.1*,i,i,i,i
COc1cccc(CNc2ccc(F)c(Cl)c2)c1O,i,i,i,i,27*,13%*,i,i,i
COc1ccccc1CNC(=O)c1oc2ccccc2c1C,i,i,i,i,6.7*,i,i,i,i
c1ccc2nc(-c3nccs3)ccc2c1,i,i,i,i,6.5*,i,i,i,i
CCn1c(/N=C/c2ccccc2NS(=O)(=O)c2ccc(C)cc2)nc2ccccc21,i,i,.,.,14*,i,i,i,i
CCC1(CC)Cc2ccccc2C(N)=C1C#N,i,i,i,i,15*,i,i,i,i
Cc1cc(C)cc(NC(=S)N2CCC(NC(=O)C3CCCCC3)CC2)c1,i,i,i,i,8.6*,i,i,i,i
CC(C)CCOc1ccc(C(=O)NN2C(=O)NC3(CCCCC3)C2=O)cc1,i,i,i,i,i,.,.,.,.
Cc1ccc(C)c(OCc2cc(C(=O)NC3CCOC(C)(C)C3)no2)c1 (stereo not drawn),i,i,i,i,i,.,.,.,.
Cc1ccc(S(=O)(=O)N2CC(C)C(=O)CC2C)cc1 (stereo not drawn),i,i,i,i,i,.,.,.,.
O=C(CN1C(=O)c2ccc([N+](=O)[O-])cc2C1=O)NC1CCCCCC1,i,i,i,i,i,.,.,.,.
C=CCN(C(=O)CCC(=O)Nc1cc(C)on1)C(C(=O)NC1CCCC1)c1ccc(C)cc1 (stereo not drawn),i,i,i,i,i,.,.,.,.

# Screens (PubChem)
